Calls of active or inactive are those of the source. No cut-off for these calls is given here.
Legend:
[1] = biological target: T1, Peroxisome proliferator-activated receptor alpha (Homo sapiens) (UniProt Q07869); assay: Agonist activity at human PPARalpha ligand binding domain expressed in COS-1 cells co-transfected with Gal4 at 10 uM by luciferase reporter gene assay; assay type: cell-based
T1 sequence (whole entry): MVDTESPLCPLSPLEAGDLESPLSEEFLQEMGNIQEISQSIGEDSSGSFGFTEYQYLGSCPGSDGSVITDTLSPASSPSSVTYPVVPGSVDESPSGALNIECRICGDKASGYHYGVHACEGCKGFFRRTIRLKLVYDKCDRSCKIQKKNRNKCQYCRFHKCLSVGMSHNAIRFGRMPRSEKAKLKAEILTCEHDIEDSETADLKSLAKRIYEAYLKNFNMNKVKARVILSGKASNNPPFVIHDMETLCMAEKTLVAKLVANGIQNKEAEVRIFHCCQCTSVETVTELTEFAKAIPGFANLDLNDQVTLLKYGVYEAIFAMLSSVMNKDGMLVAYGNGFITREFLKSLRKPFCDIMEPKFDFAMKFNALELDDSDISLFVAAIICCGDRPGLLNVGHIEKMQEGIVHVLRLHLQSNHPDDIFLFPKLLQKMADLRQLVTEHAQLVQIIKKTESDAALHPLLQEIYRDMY
Summary of the method: (§1)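 COS-1 cells in DMEM with 10% inactivated FBS, 37 °C, 5% CO2, plated 1 day before lipofectamine transfection. Per well: 320 ng (UAS)5-tk-LUC reporter, 640 ng empty pGL3 basic, 30 ng pSG5-GAL4-hPPAR (α, δ or γ). Compound 10 μM (DMSO negative control) added 5 h post-transfection. Cells kept 24 h, then lysed for luciferase read-out. Positive controls: EHA for PPARα, GW 501516 for PPARδ.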

[2] = biological target: T2, Peroxisome proliferator-activated receptor delta (Homo sapiens) (UniProt Q03181); assay: Agonist activity at human PPARdelta ligand binding domain expressed in COS-1 cells co-transfected with Gal4 at 10 uM by luciferase reporter gene assay; assay type: cell-based
T2 sequence (whole entry): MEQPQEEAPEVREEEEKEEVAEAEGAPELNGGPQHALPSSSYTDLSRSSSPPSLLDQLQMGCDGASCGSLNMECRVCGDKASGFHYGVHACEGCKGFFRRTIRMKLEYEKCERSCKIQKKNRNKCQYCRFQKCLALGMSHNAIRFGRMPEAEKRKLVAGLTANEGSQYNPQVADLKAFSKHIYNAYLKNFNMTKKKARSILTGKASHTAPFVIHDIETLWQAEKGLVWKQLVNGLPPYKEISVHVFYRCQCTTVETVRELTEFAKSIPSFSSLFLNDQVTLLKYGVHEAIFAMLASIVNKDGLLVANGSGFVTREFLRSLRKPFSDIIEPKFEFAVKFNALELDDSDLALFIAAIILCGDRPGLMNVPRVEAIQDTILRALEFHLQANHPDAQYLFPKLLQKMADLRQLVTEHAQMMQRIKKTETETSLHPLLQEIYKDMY
Summary of the method: as §1, with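 “read-out.” for “read-out. Positive controls: EHA for PPARα, GW 501516 for PPARδ.”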

[3] = biological target: T3, Peroxisome proliferator-activated receptor gamma (Homo sapiens) (UniProt P37231); assay: Agonist activity at human PPARgamma ligand binding domain expressed in COS-1 cells co-transfected with Gal4 at 10 uM by luciferase reporter gene assay; assay type: cell-based; summary of the method: as §1
T3 sequence (whole entry): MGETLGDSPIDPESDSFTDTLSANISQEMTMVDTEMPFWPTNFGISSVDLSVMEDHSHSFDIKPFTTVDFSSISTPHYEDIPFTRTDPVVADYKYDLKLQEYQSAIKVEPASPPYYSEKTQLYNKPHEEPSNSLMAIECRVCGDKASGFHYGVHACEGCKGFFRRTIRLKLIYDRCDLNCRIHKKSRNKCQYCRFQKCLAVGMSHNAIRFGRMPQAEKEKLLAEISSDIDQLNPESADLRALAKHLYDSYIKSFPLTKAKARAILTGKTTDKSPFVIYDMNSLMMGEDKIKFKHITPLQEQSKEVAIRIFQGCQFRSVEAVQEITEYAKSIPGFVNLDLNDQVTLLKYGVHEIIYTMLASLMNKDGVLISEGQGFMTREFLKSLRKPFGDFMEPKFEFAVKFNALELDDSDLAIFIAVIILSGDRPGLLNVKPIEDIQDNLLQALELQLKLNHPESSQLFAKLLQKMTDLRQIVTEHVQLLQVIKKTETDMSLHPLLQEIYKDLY

[4] = Induction of [14C]-oleic acid oxidation in human differentiated skeletal muscle cells assessed as accumulation of oxidized [14C]-oleic acid after 4 hrs by liquid scintillation counting; assay type: functional
Summary of the method: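 Human skeletal muscle myoblasts grown to 70-80% confluence, then differentiated 7 days (DMEM 5.5 mM glucose, 2% FCS, 25 pM insulin). Compound at five concentrations from day 3 (96 h). [1-14C]oleic acid (1 μCi/mL, 100 μM) in DPBS with 10 mM HEPES and 1 mM L-carnitine, 4 h at 37 °C. Filter-trapped CO2 counted by scintillation, normalized to protein. EC50 by non-linear regression. GW 501516 positive control.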

Structure (SMILES)	Activity [1]	Activity [2]	Activity [3]	EC50 [4] [nM]
Cc1cc(SCc2cn(-c3ccc(OC(F)(F)F)c(Cl)c3)nn2)ccc1OCC(=O)O	Active	Active	inactive	12
Cc1cc(SCc2cn(-c3ccc(C(F)(F)F)cc3)nn2)ccc1OCC(=O)O	–	–	–	1.8
Cc1cc(SCc2cn(-c3ccc(OC(F)(F)F)c(F)c3)nn2)ccc1OCC(=O)O	–	–	–	1.4
Cc1cc(SCc2cn(-c3ccc(C(F)(F)F)c(F)c3)nn2)ccc1OCC(=O)O	Active	Active	inactive	0.85
Cc1cc(SCc2cn(-c3ccc(OC(F)(F)F)cc3)nn2)ccc1OCC(=O)O	–	–	–	10
Cc1cc(SCc2sc(-c3ccc(C(F)(F)F)cc3)nc2C)ccc1OCC(=O)O [GW501516]	–	–	–	0.07
